{"source": "paper PMC9218157", "about": "(Heliyon, 2022)", "key": {"[1]": {"assay": "ABTS cation radical scavenging activity", "settings": "mean ± SE; concentration showing 50% of antioxidant activity", "how_it_was_run": "(§1)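 Procedure taken from a cited method; the paper gives no reagent levels, times or read-out wavelength. Test compounds were a pyridine Schiff base ligand and its Cu(II) and Zn(II) complexes, with butylated hydroxyanisole (BHA) as positive control.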"}, "[2]": {"assay": "Superoxide anion radical scavenging activity", "settings": "mean ± SE; concentration showing 50% of antioxidant activity", "how_it_was_run": "as §1"}, "[3]": {"assay": "DPPH free radical scavenging activity", "settings": "mean ± SE; concentration showing 50% of antioxidant activity", "how_it_was_run": "as §1"}, "[4]": {"biological_target": "T1, type-VI B porcine pancreatic α-amylase (Sus scrofa, UniProt P00690)", "T1 sequence (P00690 16-511)": "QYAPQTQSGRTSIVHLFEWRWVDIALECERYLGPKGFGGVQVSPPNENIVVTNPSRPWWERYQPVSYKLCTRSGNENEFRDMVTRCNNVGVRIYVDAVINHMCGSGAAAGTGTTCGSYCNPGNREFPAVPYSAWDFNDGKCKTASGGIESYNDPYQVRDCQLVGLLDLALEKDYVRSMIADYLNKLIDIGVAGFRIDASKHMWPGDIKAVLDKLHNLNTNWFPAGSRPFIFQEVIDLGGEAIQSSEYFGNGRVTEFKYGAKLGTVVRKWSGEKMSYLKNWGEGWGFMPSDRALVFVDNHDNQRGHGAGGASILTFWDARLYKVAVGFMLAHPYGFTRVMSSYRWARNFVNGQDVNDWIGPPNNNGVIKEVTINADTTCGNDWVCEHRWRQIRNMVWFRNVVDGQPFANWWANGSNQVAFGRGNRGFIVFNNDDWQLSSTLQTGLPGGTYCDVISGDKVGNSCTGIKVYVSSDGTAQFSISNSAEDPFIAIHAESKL", "assay": "Inhibition of α-amylase", "format": "biochemical"}}, "note": "Marks after values point to notes of the source that are not given here.", "data": [{"smiles": "COc1cc(C=Nc2ccc([N+](=O)[O-])cn2)ccc1O", "note": "[HL, 2-methoxy-4-(((5-nitropyridin-2-yl)imino)methyl)phenol]", "values": [{"measurement": "EC50 Radical scavenging activities ABTS", "setting": "[1]", "value": "4.65 ± 0.61^d mg/mL"}, {"measurement": "EC50 Radical scavenging activities Superoxide", "setting": "[2]", "value": "5.25 ± 2.35^d mg/mL"}, {"measurement": "EC50 Radical scavenging activities DPPH", "setting": "[3]", "value": "3.10 ± 0.47^d mg/mL"}, {"measurement": "IC50", "setting": "[4]", "value": 11.3, "unit": "mM"}]}]}
